# A selection: hits, their analogues and other compounds. The true share with any hit is near 3.5%.
# RGS4 act – RGS4 potentiators or activators, primary screen, cell-based, HEK293 M3R inducible RGS4, calcium flux; B-score at 10 µM; carbachol calcium flux Fluo4; hits give low values; 310,000 tested, 0.92% active;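 active = B-score of the integrated calcium signal more than 4 SD below the library mean, with starting fluorescence not abnormally high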;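 note: negative B-score means reduced calcium response which marks RGS4 activation or potentiation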
#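 Reagent: ECmax carbachol challenge; Test system: M3R-expressing HEK293 line, RGS4 induced by doxycycline; Schedule: overnight RGS4 induction, 30 min dye load 37 °C, 20 min compound RT; Detection: calcium dye Fluo4 fluorescence; Read-out: Agonist-evoked peak-minus-minimum fluorescence over baseline, integrated ratio, B score.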
# MrgX1 allo act – positive allosteric modulators of MrgX1, primary screen, HEK293 cells, Fluo-4 calcium flux; Mas-related G-protein coupled receptor member X1 (Homo sapiens), Q96LB2; FDSS; hits give high values; AID 588675, 2011; 310,000 tested, 0.63% active; B-score at 10 µM;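 active = plate-corrected calcium response at least 3 library SD above typical, normal starting fluorescence, not activating the receptor alone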;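 note: compound read alongside a low EC10 to EC30 dose of BAM8-22 agonist; peak minus trough fluorescence over baseline measured at the second addition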
# Target sequence (Q96LB2 whole entry, looked up): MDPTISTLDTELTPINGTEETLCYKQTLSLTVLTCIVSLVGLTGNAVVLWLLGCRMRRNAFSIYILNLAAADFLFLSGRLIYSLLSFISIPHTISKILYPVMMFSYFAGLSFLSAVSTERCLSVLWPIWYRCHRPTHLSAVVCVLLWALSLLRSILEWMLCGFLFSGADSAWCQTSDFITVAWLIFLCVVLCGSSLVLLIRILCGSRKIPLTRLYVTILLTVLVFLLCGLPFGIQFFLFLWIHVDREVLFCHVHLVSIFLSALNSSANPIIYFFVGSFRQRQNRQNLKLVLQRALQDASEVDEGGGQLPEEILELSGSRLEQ
# RGS4 block – RGS4 inhibitors, primary screen, cell-based, HEK293 M3R inducible RGS4, calcium flux. B-score at 10 µM. Fluo-4 calcium flux; hits give high values; triggered by carbachol at its EC20. 310,000 tested, 0.45% active. AID 463165, 2010;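 active = B-score, a plate-corrected calcium signal, over three deviations above library mean, with baseline fluorescence within five deviations of library mean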;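 note: RGS4 expression induced by doxycycline in cells with stable M3 receptor; B-score is computed from the integrated fluorescence ratio over baseline after carbachol; higher B-score means a larger calcium signal and so more RGS4 inhibition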
# MrgX1 ag – agonists of human MrgX1 receptor, primary screen, HEK293 cells, Fluo-4 calcium flux; Mas-related G-protein coupled receptor member X1 (Homo sapiens), Q96LB2; Fluo-4 calcium fluorescence, agonist mode; hits give high values; B-score at 10 µM; 310,000 tested, 0.44% active; AID 588627, 2011;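 active = calcium response B-score plate-corrected fluorescence ratio at least 3 library SD, with starting fluorescence B-score inside 5 SD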
#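 System – MrgX1-expressing HEK293 cells · Incubation – cells plated overnight, dye loaded 0.5 h 37 °C, 0.5 h room temperature · Technique – kinetic Fluo-4 NW fluorescence of intracellular calcium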
# MrgX1 antagonist – antagonists of human MrgX1 receptor, primary screen, HEK293 cells, Fluo-4 calcium flux | Mas-related G-protein coupled receptor member X1 (Homo sapiens), Q96LB2 | BAM8-22 antagonism; hits give low values | B-score at 10 µM | 310,000 tested, 1.3% active;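 active = calcium-response B-score plate-corrected more than 3 library SD below zero, starting fluorescence within 5 deviations, no agonist response on first addition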;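 note: peak minus trough fluorescence over baseline after final BAM8-22 challenge near maximal dose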
# * hit, by the source's call; i = inactive; . = no result given.
SMILES,RGS4 act,MrgX1 allo act,RGS4 block,MrgX1 ag,MrgX1 antagonist
COc1cc(N2CCCC2)c(OC)cc1/C=C(/C#N)c1cccc(F)c1,i,i,i,i,-11.4*
O=C1NN(c2ccccc2)C(=O)/C1=C\c1ccccc1,i,i,i,i,i
Cc1cc(CNC(=O)Cn2nc(C)c([N+](=O)[O-])c2C)c2ccccc2n1,i,9.36*,i,i,i
CSc1ccc(CN(C)C(=O)c2cccc(S(=O)(=O)NCc3ccccc3)c2)cc1,i,i,i,i,-5.06*
CCCC(C(=O)Nc1cc(S(=O)(=O)N2CCOCC2)ccc1OC)c1ccccc1 (stereo unspecified),i,i,i,i,i
CCOc1cc(C(=O)N/N=C\c2cn(CC)nc2C)cc(OCC)c1OCC,i,i,i,i,i
COC(=O)C(CC(=O)c1ccc(Br)cc1)n1ccnc1 (stereo unspecified),i,.,6.64*,.,.
CCCCNC(=O)COC(=O)CCC(=O)c1ccc(F)cc1,i,i,i,i,-6.06*
COc1cccc(-c2nn(C)c3sc(C(=O)N4CCN(c5ccccn5)CC4)cc23)c1,-10.7*,i,i,i,i
CCn1nc(NS(=O)(=O)c2ccc(NC(C)=O)cc2)c2cc3cccc(C)c3nc21,i,i,i,i,i
Cn1c(CCNC(=O)c2ccccc2F)nnc1SCC(=O)Nc1nncs1,i,i,i,i,i
CCOC(=O)CCN1C(=O)c2ccccc2Sc2ncccc21,i,i,i,i,i
COc1ccc(C2=NN(c3nc(C(=O)O)cs3)C(O)(C(F)(F)F)C2)c(OC)c1 (stereo unspecified),i,i,i,i,-6.54*
OC(COc1ccc(C2C=CCC2)cc1)CN1CCCCC1 (stereo unspecified),-6.97*,i,i,i,i
O=C1OC(c2ccc(Br)cc2)=N/C1=C\N1CCCCC1,i,i,i,i,-5.59*
C=CCn1c(SCc2csc(-c3ccc(C)cc3)n2)nnc1-c1ccccc1OC,i,i,i,i,-6.01*
CC(C)C(O)(C#CCN1CCCC1)c1ccccc1 (stereo unspecified),-7.45*,i,i,i,i
Cc1cccc(S(=O)(=O)Nc2nc3ccccc3nc2OC(C)C)c1,i,i,i,i,i
Cc1ncc(CN2CCC(CO)(Cc3ccccc3)CC2)s1,i,i,i,i,i
COc1ccc(-c2csc(NC(=O)CSc3nc4ccccc4c(=O)[nH]3)n2)cc1,i,i,i,i,i
COc1ccc(NC(=O)CN2C(=O)/C(=C3\SC(=S)N(C4CCS(=O)(=O)C4)C3=O)c3ccccc32)cc1 (stereo unspecified),i,10.9*,i,i,i
O=C(CNC(=O)C(c1ccccc1)c1ccccc1)OCC(=O)c1cccs1,i,i,i,i,i
CCCCNC(=O)c1onc(CSc2cc(C)cc(C)c2)c1C(=O)NCCCC,i,i,i,i,i
CCOc1ccc(N=C2C(=O)N(CN3CCOCC3)c3ccccc32)cc1,i,i,i,33.1*,i
Cc1nnc(SCCn2c(Br)nc3c2c(=O)n(C)c(=O)n3C)s1,i,i,i,i,i
CCS(=O)(=O)C1=NSC2=NC(=O)/C(=C\c3ccc(OC(=O)c4ccco4)c(OC)c3)C(=N)N21,i,28.2*,i,i,i
CC(=O)N=c1sc2ccccc2n1C,i,i,i,i,i
O=C(Oc1ccc(-c2cnc3ccccc3n2)cc1)c1cc([N+](=O)[O-])ccc1Cl,i,i,i,i,-4.93*
CCOC(=O)c1sc(=S)n(-c2ccccc2Cl)c1C,-9.34*,i,i,i,i
Cc1onc(-c2c(F)cccc2Cl)c1C(=O)NCc1ccc2c(c1)OCO2,-7.37*,i,i,i,i

# Screening results as filed in PubChem BioAssay.
